PP5 primary – blocks human protein phosphatase 5 activity; P53041; purified PP5c, OMFP substrate fluorescence; inhibition, % at 6.7 µM; actives 0.18% (n = 320,000); AID 1987;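 active means inhibition above the campaign's mean inhibition across all tested compounds plus 3 SD, cut at about 9.5% in these data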;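 further: 0% = DMSO only and 100% = 100 µM cantharidin control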
Target sequence (P53041 whole entry, looked up): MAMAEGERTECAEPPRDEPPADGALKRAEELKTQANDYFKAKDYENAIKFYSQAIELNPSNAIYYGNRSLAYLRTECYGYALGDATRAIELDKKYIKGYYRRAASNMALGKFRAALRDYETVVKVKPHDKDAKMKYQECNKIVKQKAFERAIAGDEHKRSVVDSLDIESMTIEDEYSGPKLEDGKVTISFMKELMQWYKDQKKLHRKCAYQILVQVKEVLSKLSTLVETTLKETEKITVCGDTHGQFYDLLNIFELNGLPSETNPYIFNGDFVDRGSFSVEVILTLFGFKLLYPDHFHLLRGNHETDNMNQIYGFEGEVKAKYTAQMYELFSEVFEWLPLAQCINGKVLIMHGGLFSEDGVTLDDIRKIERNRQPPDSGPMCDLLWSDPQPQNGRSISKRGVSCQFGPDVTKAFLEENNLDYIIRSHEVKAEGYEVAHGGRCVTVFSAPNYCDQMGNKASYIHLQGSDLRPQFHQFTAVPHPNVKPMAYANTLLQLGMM
DNA FID counter-1 – fluorescent intercalator displacement, NS3 helicase counter-screen; DNA fluorescent intercalator displacement, fluorescence; inhibition, % at 7.9 µM; actives 0.17% (n = 290,000); AID 1845;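 further: 0% = vehicle and 100% = reference compound; higher means more ethidium bromide displaced from hairpin DNA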
HIF act – HIF pathway transcriptional activation; U2OS HRE-luciferase reporter, luminescence; normalized: DMSO 0%, desferrioxamine 100%; activation, % at 7.5 µM (by protocol); actives 0.32% (n = 300,000); AID 1910;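 active means mean activation of at least 10% of the iron chelator positive control signal, with at least half of replicates also reaching 10%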
PP1 inh – PP1-alpha (human) inhibition in PP5 counter-screen; P62136; purified PP1alpha, OMFP fluorescence; inhibition, % at 6.7 µM; actives 0.9% (n = 320,000); AID 2235;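 active means inhibition above the mean inhibition of all tested compounds plus 3 SD, computed separately for each screening campaign, cut at about 15% in these data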
NS3 helicase inh – inhibitors of Hepatitis C virus NS3 helicase; AID 1800; inhibition, % at 10.9 µM; actives 0.56% (n = 290,000); NS3 helicase DNA unwinding, Cy5 molecular beacon fluorescence;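 active means inhibition above the mean of all tested compounds plus 3 SD, set per campaign, cut at about 35% in these data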;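 further: 0% = DMSO wells and 100% = thioflavine S control wells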
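test system = hepatitis C virus NS3 helicase domain fragment enzyme | reagent = annealed dual-labelled DNA beacon duplex, ATP-started | times = 1 h at 25 °C | detection = Cy5 fluorescence, 0 and 60 min reads | read-out basis = percent inhibition from t60/t0 fluorescence ratio | control set = DMSO and thioflavine S | replication = one well per compound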
NS3 hel confirm – HCV NS3 helicase inhibition, confirmation assay | inhibition, % at 10.9 µM | shares compounds with NS3 helicase inh | NS3 helicase DNA unwinding, Cy5 molecular beacon fluorescence | actives 31% (n = 1,600);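 active means inhibition above the mean of all tested compounds plus 3 SD, cutoff set per campaign, cut at about 36% in these data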
DNA FID counter-2 – counter-screen for HCV NS3 helicase inhibitors: DNA intercalator displacement; inhibition, % at 7.9 µM; shares compounds with NS3 helicase inh; actives 4% (n = 1,600); AID 1945; DNA fluorescent intercalator displacement, fluorescence;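 further: 0% = vehicle and 100% = reference compound; higher means more displacement of ethidium bromide from the DNA hairpin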
FID counter DR – DNA intercalator displacement in dose response; shares compounds with NS3 helicase inh; fluorescent intercalator displacement from DNA, fluorescence; IC50, µM; 120 tested, under 10 active; AID 2172; call rule not given here
Active calls of the source: *; . = no result shown. Rows were chosen to be rich in hits. Some 1.9% of all compounds tested hit in one or more screens of this group. Unless noted, no stated cut-off is given here; in the data, active means inhibition above about 37%; inactive means the rest.

SMILES	PP5 primary	DNA FID counter-1	HIF act	PP1 inh	NS3 helicase inh	NS3 hel confirm	DNA FID counter-2	others
NNc1nc2c(-c3cccc(C(F)(F)F)c3)nnn2c2ccccc12	.	3	4	.	43*	0	17
Cc1ccc(CCNc2ccccc2C)cn1	1	-1	0	1	-1	.	.
O=C(CN1C(=O)S/C(=C\c2ccccc2)C1=O)NNC(=O)c1ccccc1O	0	-6	0	12	11	.	.
CNC(=S)N/N=C/c1c2ccccc2c(Cl)c2ccccc12	3	-5	0	2	3	.	.
CC1CCCN(C(=O)c2cccc(S(=O)(=O)Nc3cc(C(F)(F)F)ccc3Cl)c2)C1 (stereo not given)	4	-43	0	5	44*	57*	-39
Cc1ccc(/C=C/C(=O)c2ccccc(=O)c2O)c(C)c1	-5	-17	-2	11	38*	77*	17	FID counter DR=>79
CCOc1ccc(-n2nc3ccc(N)cc3n2)cc1	.	-13	0	.	44*	-15	-1
COc1ccc(C(=O)NC2CCN(Cc3c(F)cccc3Cl)CC2)cc1OC	2	-11	-17	-2	-6	.	.
O=C1NC(c2ccccc2)=C(c2nc3ccccc3s2)C(c2ccccc2)N1 (stereo not given)	6	-26	-1	6	39*	-5	-13
COc1ccc(Nc2cc(C(=O)NCCCN3CCN(C)CC3)c3ccccc3n2)c(OC)c1	4	31	-1	-4	64*	10	66*
CCCCC(=O)Nc1cccc(NC(=S)NC(C)=O)c1	1	1	0	-3	11	.	.
CN1/C(=C\C=N\O)C(C)(C)c2ccccc21	3	-2	0	-3	-9	.	.
Cc1cc(NS(=O)(=O)c2cc(Cl)sc2Cl)no1	1	-2	0	2	-5	.	.
CCCCOc1ccc(C(=O)Nc2ccc(S(=O)(=O)Nc3onc(C)c3C)cc2)cc1	5	-15	0	0	40*	54*	-21
O=c1c2ccccc2nc(/C=C/c2cccnc2)n1Cc1ccccc1	.	-14	0	.	14	.	.
C#CCSC1=C(C#N)C(c2cccs2)C(C(=O)OCC)=C(C)N1 (stereo not given)	2	-19	1	4	46*	-6	-6
Cc1[nH]nc2c1C(c1ccc(-c3ccc(Cl)cc3)o1)C(C#N)=C(N)O2 (stereo not given)	2	-12	1	5	23	.	.
O=C(C1=C(O)C(=O)N(c2ncccn2)C1c1ccc(Cl)cc1)c1ccco1 (stereo not given)	1	-6	1	0	43*	-23	-3
Cc1cc(/C=C2\SC(=S)N(C)C2=O)c(C)n1-c1cccc(O)c1	0	-7	-2	-2	83*	-2	20
C=CCC(C(=O)NC(C)c1ccccc1)C(=O)NC(C)c1ccccc1 (stereo not given)	2	-23	-13	5	5	.	.
Clc1ccccc1C1=CC(c2ccco2)n2ncnc2N1 (stereo not given)	2	-11	0	-1	41*	5	-12
CCN(CC)CCCN(C(=O)c1ccccc1C)c1nc(-c2ccc(OC)cc2)cs1	2	15	0	6	-72	.	.
C=CCn1c(O)c(C2=c3ccccc3=NC2=O)c2ccccc21	-5	8	3	0	10	.	.
COc1ccc(C(=O)/C=C/c2cc(C(=O)O)cc3c2OCOC3)c(O)c1	-2	-7	0	1	7	.	.
CC(C)OCCCNC(=O)CCSc1ccc(Cl)cc1	2	-17	0	-2	-6	.	.
CC(C)OC(=O)CC1C(=O)NCCN1C(=O)COc1ccc(C(C)(C)C)cc1 (stereo not given)	1	-40	0	-1	-1	.	.
CCOc1ccc(NCC(=O)N/N=C/C=C/c2ccccc2)cc1	-1	-10	0	8	-11	.	.
CC(Sc1ccc([N+](=O)[O-])cn1)C(=O)Nc1nccs1 (stereo not given)	1	-2	0	0	-3	.	.
